The subject of assay [1] is Epidermal growth factor receptor (Homo sapiens), P00533 [L858R]. To be noted: BaF3, time 72.0 hrs.
The subject of assay [2] is Epidermal growth factor receptor (Homo sapiens), P00533 [L858R,T790M]. To be noted: BaF3, time 72.0 hrs.
Assay [3] addresses Epidermal growth factor receptor (Homo sapiens) (UniProt P00533). To be noted: BaF3, time 72.0 hrs.
The test system of assay [4] is Epidermal growth factor receptor (Homo sapiens), P00533 [L858R]. To be noted: NCI-H3255, time 72.0 hrs.
Epidermal growth factor receptor (Homo sapiens), P00533 [L858R], sequence (P00533 whole entry L858R): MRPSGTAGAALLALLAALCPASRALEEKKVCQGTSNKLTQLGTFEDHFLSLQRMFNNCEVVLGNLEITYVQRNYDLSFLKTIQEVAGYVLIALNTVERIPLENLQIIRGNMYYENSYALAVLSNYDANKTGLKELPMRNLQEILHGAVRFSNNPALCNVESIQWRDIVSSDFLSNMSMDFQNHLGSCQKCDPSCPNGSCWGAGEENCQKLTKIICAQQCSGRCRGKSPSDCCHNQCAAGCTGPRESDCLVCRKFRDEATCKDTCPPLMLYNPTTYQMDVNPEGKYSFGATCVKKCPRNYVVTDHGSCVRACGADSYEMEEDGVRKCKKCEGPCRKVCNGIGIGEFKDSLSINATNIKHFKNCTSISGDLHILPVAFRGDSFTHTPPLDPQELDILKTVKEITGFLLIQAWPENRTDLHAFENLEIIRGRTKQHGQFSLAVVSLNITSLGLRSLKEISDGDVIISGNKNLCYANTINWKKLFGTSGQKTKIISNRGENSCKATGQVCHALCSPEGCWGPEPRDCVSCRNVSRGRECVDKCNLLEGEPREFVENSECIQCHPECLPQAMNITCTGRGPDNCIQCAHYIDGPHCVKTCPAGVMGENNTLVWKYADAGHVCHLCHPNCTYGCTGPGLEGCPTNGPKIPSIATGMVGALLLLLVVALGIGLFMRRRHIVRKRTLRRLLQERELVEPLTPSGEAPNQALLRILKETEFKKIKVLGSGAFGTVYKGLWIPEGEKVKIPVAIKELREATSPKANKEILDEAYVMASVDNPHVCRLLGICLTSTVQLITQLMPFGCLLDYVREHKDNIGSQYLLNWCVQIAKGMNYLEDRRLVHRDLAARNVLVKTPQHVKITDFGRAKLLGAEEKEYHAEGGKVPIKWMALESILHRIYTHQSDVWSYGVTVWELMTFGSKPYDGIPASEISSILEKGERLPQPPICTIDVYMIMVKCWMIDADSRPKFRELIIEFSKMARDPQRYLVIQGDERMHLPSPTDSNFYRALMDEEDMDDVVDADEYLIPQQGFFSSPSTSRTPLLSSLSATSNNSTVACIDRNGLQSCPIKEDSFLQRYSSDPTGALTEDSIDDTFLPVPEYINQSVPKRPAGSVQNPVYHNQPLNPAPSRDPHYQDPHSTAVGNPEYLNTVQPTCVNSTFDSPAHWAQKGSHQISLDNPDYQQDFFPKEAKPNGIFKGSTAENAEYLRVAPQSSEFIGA
Assay [5] concerns the target Epidermal growth factor receptor (Mus musculus) (UniProt Q01279). To be noted: BaF3, time 72.0 hrs.
Assay [6] deals with Epidermal growth factor receptor (Homo sapiens) (UniProt P00533). Kind of assay: Inhibition of wild type EGFR in human A549 cells assessed as cell growth inhibition measured after 72 hrs by Celltiter-Glo luminescent cell viability assay. Type of assay: cell-based. Put shortly:
(§1)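 Cells seeded at 2500-3000 per well and exposed to test agents across a concentration series for 72 h. Viability read by CellTiter-Glo luminescence, normalized to DMSO controls. Mean of three independent measurements (standard error <20%); GI50 obtained by curve fitting. Single-concentration readout is proliferation rate at 10 µM.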
On the technique in general: In ATP-based viability assays light output follows the ATP content of the culture.

Assay [7] relates to NCI-H3255. Kind of assay: Antiproliferative activity against human NCI-H3255 cells assessed as cell growth inhibition at 10 uM measured after 72 hrs by Celltiter-Glo luminescent cell viability assay relative to control. To be noted: NCI-H3255, 72 h.
Assay [8] in a line: Induction of H2S generation in pH 7.4 PBS:acetone buffer at 20 uM measured after 2 hrs by NIR-HS probe based fluorescence spectrophotometric method. In kind it is functional. Put shortly: (§2)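 Compound at 20 µM incubated with NIR-HS (10 µM) in PBS:acetone 2:3 at 37 °C, sampled from 0 to 180 min (0, 5, 30, 60, 90, 120, 150, 180 min). Emission read at 723 nm (ex 670 nm). H2S quantified against a Na2S calibration curve (0-8 µM, same probe and conditions, 3 h, F/F0 at 723 nm).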

Assay [9] in a line: Induction of H2S generation in pH 7.4 PBS:acetone buffer at 10 to 200 uM measured after 3 hrs by NIR-HS probe based fluorescence spectrophotometric method. Type of assay: functional. To be noted: dose 10-200 µM. The gist of the method:
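NIR-HS probe (10 µM) incubated with compound (0, 5, 10, 50, 100, 200 µM) in PBS:acetone 2:3 (pH 7.4) at 37 °C for 3 h. Fluorescence read at ex 670 / em 723 nm.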

In a further assay the test system is HUVEC. Kind of assay: Cytotoxicity against HUVEC assessed as reduction in cell viability measured after 72 hrs by Celltiter-Glo luminescent cell viability assay. In kind it is cell-based. To be noted: Homo sapiens. The gist of the method:
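Cells seeded at 2500-3000 per well, exposed to a range of compound concentrations for 72 h. Viability read by CellTiter-Glo luminescence. Data normalised to DMSO controls, given as the mean of three independent measurements, with IC50 obtained by curve fitting.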

In assay [10] the test system is Epidermal growth factor receptor (Homo sapiens), P00533 [L858R]. Kind of assay: Inhibition of EGFR L858R mutant in human NCI-H3255 cells assessed as cell growth inhibition measured after 72 hrs in presence of ZnCl2 by Celltiter-Glo luminescent cell viability assay. In kind it is cell-based.
The test system of assay [11] is NCI-H3255. Kind of assay: Cell cycle arrest in human NCI-H3255 cells assessed as accumulation at G0/G1 phase at 10 uM measured after 72 hrs by propidium iodide staining based flow cytometry (reference value: 53.55%). In kind it is functional. Put shortly:
(§3)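 H3255 cells in 10% FBS/RPMI given DMSO or compound at 1, 5 or 10 µM for 72 h, then washed in cold PBS, fixed in 70% cold ethanol and held overnight at -20 °C. Stained with PI/RNase buffer for 15 min at room temperature, then analysed by flow cytometry with ModFit phase modelling.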

In assay [12] the test system is NCI-H3255. Kind of assay: Cell cycle arrest in human NCI-H3255 cells assessed as accumulation at S phase at 10 uM measured after 72 hrs by propidium iodide staining based flow cytometry (reference value: 36.26%). In kind it is functional. Put shortly:
as §3

In assay [13] the test system is NCI-H3255. Kind of assay: Cell cycle arrest in human NCI-H3255 cells assessed as accumulation at G2/M phase at 1 uM measured after 72 hrs by propidium iodide staining based flow cytometry (reference value: 10.18%). Type of assay: functional. Put shortly: as §3
(Flow cytometry measures light scatter and fluorescence of single cells or particles in a stream.)

Assay [14] is described as follows: Induction of H2S generation in pH 7.4 PBS:acetone buffer at 20 uM measured within 1 hr by NIR-HS probe based fluorescence spectrophotometric method. In kind it is functional. The gist of the method: as §2
Assay [15] deals with NCI-H3255. Kind of assay: Cell cycle arrest in human NCI-H3255 cells assessed as accumulation at S phase at 5 uM measured after 72 hrs by propidium iodide staining based flow cytometry (reference value: 36.26%). In kind it is functional. Put shortly: as §3
Assay [16] concerns NCI-H3255. Kind of assay: Cell cycle arrest in human NCI-H3255 cells assessed as accumulation at G2/M phase at 10 uM measured after 72 hrs by propidium iodide staining based flow cytometry (reference value: 10.18%). In kind it is functional. The gist of the method:
as §3

Assay [17] deals with NCI-H3255. Kind of assay: Cell cycle arrest in human NCI-H3255 cells assessed as accumulation at G0/G1 phase at 5 uM measured after 72 hrs by propidium iodide staining based flow cytometry (reference value: 53.55%). Type of assay: functional. Put shortly:
as §3

In assay [18] the test system is NCI-H3255. Kind of assay: Cell cycle arrest in human NCI-H3255 cells assessed as accumulation at S phase at 1 uM measured after 72 hrs by propidium iodide staining based flow cytometry (reference value: 36.26%). Type of assay: functional. The gist of the method:
as §3

Assay [19] relates to NCI-H3255. Kind of assay: Cell cycle arrest in human NCI-H3255 cells assessed as accumulation at G0/G1 phase at 1 uM measured after 72 hrs by propidium iodide staining based flow cytometry (reference value: 53.55%). In kind it is functional. The gist of the method: as §3
Assay [20] deals with NCI-H3255. Kind of assay: Cell cycle arrest in human NCI-H3255 cells assessed as accumulation at G2/M phase at 5 uM measured after 72 hrs by propidium iodide staining based flow cytometry (reference value: 10.18%). In kind it is functional. The gist of the method:
as §3

Assay [21] deals with Epidermal growth factor receptor (Homo sapiens), P00533 [L858R]. Kind of assay: Inhibition of EGFR L858R mutant phosphorylation at Y1068 residue in human NCI-H3255 cells measured after 4 hrs by Western blot analysis. In kind it is cell-based. The gist of the method:
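H3255 cells treated with a range of concentrations for 4 h, then lysed in cold RIPA containing 1% PMSF. Lysate protein quantified by BCA, separated by SDS-PAGE and transferred to PVDF. Blocked in 5% milk, probed with anti-phospho-EGFR (Y1068) and developed by ECL.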
In general terms: A western blot detects proteins with antibodies after separation by electrophoresis.

Assay [22] deals with Epidermal growth factor receptor (Homo sapiens), P00533 [C797S]. Kind of assay: Inhibition of TEL-fused EGFR C797S mutant (unknown origin) transfected in mouse BaF3 cells assessed as reduction in cell proliferation incubated for 72 hrs by Celltiter-Glo luminescent cell viability assay. In kind it is cell-based. Put shortly: as §1

One may read the GI50 as the concentration at which growth is held to half of that of the control. Broadly, the IC50 is the concentration that inhibits the measured activity by half.

Epidermal growth factor receptor (Homo sapiens), P00533 [L858R,T790M], sequence (P00533 whole entry T790M/L858R, looked up): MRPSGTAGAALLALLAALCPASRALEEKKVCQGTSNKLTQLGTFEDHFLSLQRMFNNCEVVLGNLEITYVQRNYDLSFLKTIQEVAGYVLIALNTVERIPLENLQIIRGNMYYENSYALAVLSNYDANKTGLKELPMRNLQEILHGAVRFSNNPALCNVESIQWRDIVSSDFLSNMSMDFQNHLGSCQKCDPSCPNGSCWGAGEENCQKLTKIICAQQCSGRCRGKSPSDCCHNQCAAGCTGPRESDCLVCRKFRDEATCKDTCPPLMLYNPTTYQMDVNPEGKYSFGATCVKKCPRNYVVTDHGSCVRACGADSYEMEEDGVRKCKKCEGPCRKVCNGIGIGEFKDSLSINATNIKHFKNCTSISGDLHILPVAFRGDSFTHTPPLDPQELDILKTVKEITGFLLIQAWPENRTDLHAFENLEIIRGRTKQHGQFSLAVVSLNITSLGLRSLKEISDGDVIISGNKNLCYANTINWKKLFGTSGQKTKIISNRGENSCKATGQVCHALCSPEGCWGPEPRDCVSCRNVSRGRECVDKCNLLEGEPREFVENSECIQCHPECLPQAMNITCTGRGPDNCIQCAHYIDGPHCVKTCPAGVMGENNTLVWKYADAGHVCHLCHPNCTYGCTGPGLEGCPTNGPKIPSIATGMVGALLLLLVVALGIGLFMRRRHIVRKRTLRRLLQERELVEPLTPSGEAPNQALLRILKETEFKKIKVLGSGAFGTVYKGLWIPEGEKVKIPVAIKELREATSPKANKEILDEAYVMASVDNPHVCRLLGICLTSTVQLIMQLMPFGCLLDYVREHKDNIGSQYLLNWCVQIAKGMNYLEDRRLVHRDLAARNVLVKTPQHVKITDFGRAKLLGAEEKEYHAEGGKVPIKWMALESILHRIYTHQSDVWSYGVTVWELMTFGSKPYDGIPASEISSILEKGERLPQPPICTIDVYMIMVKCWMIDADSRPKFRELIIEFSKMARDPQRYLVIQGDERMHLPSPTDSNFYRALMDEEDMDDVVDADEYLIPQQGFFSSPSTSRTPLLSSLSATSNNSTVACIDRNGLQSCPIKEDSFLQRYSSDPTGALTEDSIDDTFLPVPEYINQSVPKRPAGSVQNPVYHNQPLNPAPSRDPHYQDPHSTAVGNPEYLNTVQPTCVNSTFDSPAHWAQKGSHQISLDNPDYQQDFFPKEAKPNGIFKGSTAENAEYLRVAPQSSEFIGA
Epidermal growth factor receptor (Mus musculus), sequence (Q01279 whole entry): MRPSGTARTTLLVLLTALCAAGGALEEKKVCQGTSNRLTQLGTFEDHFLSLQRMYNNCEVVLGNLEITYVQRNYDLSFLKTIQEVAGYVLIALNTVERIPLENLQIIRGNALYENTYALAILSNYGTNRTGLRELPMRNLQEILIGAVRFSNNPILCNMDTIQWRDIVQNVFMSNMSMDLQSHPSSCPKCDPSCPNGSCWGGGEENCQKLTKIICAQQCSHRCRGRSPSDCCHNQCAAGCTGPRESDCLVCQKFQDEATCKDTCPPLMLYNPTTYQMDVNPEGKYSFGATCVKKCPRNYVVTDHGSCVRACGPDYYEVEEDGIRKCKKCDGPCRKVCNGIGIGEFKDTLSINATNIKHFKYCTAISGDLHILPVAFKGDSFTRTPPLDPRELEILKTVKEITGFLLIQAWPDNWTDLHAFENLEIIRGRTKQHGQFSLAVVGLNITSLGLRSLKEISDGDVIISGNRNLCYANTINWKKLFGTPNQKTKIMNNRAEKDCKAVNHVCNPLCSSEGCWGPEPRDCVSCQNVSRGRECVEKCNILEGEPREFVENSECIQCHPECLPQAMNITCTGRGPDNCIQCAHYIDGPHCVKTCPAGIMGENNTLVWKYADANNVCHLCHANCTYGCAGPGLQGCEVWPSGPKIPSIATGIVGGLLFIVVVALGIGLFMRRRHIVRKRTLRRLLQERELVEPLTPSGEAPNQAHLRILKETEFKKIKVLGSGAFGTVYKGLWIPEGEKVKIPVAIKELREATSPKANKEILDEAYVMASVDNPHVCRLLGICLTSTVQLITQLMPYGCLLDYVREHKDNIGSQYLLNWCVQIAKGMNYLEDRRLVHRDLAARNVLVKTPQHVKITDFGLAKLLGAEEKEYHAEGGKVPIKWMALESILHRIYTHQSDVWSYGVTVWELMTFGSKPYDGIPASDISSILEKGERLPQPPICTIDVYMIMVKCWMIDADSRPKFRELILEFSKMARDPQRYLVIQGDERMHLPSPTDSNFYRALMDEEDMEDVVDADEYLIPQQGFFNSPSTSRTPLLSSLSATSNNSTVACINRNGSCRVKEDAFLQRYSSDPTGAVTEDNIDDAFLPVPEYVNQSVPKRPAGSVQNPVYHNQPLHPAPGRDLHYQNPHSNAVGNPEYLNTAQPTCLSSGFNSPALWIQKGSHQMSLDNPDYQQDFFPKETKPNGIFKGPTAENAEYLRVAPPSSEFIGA
Epidermal growth factor receptor (Homo sapiens), sequence (P00533 whole entry): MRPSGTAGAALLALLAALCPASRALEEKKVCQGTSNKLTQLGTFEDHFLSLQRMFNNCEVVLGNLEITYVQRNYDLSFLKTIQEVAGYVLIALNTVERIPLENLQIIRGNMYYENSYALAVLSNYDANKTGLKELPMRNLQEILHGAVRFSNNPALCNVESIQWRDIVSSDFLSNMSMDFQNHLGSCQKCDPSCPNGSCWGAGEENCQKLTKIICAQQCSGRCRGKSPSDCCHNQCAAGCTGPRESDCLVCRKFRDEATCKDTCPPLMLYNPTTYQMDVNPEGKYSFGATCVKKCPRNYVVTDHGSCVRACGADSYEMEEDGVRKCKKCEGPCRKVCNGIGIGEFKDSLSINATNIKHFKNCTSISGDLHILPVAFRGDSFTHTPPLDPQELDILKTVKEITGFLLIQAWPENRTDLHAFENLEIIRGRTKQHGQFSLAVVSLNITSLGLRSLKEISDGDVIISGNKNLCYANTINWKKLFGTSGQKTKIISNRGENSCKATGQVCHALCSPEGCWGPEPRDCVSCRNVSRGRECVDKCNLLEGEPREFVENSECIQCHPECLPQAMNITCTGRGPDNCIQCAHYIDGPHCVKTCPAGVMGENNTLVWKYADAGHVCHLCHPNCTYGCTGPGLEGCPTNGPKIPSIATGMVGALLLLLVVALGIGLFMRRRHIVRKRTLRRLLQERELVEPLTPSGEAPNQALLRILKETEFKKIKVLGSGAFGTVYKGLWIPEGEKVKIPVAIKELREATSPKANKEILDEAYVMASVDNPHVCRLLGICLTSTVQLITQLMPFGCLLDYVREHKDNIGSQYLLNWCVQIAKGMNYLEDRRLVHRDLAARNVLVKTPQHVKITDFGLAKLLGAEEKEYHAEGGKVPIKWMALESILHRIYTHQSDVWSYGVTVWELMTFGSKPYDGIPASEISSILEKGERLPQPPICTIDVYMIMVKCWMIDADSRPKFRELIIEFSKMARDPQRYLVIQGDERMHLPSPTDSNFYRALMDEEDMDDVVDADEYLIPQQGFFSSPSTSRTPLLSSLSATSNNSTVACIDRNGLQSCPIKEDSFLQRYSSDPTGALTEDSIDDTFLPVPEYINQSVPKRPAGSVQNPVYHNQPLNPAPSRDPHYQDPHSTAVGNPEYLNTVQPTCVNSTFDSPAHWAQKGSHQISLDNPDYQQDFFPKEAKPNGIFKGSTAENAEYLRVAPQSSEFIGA

As for `COc1cc2c(Nc3ccc(F)c(Cl)c3)ncnc2cc1OCCCOc1ccc(-c2cssc2=S)cc1`, the GI50 was 0.27 µM in assay [1]; more than 10 µM in [2]; more than 10 µM in assay [3]; more than 10 µM in [4]; more than 10 µM in [5]; more than 10 µM in [6].

Consider `COc1cc2c(Nc3cccc(C(F)(F)F)c3)ncnc2cc1OCCCOc1ccc(-c2cssc2=S)cc1`, for which the concentration for 50% growth inhibition (GI50) was 0.38 µM in assay [1]; 1.65 µM in assay [2]; 1.98 µM in assay [3]; 7.47 µM in [4]; 3.79 µM in [5]; more than 10 µM in [6].

As for `[Cl-].[Cl-].[Zn+2]` [ZINC CHLORIDE], in the assay on NCI-H3255 [7], the Cell proliferation rate % at 10 µM came out at 54%.

Take `C=CCCSSCC(=O)Nc1ccc2ncnc(Nc3cccc(Br)c3)c2c1`: the GI50 is 0.011 µM in [1]; more than 10 µM in [2]; more than 10 µM in assay [3]; 0.519 µM in assay [4]; more than 10 µM in [5]; more than 10 µM in assay [6].

Consider `COc1ccc(Nc2ncnc3cc(OCCCOc4ccc(-c5cssc5=S)cc4)c(OC)cc23)cc1OC`, for which the GI50 in [1] is 0.83 µM; in [2], 6.35 µM; in assay [3], 3.39 µM; in assay [4] it was 8.58 µM; in assay [5] it was 2.65 µM; in [6] it was more than 10 µM. The Drug metabolism result in [8] and in assay [9] was “Metabolite detected” each time.

On to `C=CC(=O)Nc1cc(Nc2nccc(-c3cn(C)c4ccccc34)n2)c(OC)cc1N(C)CCN(C)C` [OSIMERTINIB], for which the half-inhibitory concentration (IC50) in the assay with HUVEC amounted to 7.28 µM.

`COc1cc2c(Nc3ccc([N+](=O)[O-])cc3)ncnc2cc1OCCCOc1ccc(-c2cssc2=S)cc1`: the GI50 in assay [1] is 0.6 µM; in [2] it was more than 10 µM; in assay [3], 4.08 µM; in [4], 1.87 µM; in assay [5], 3.79 µM; in assay [6] it was more than 10 µM.

Consider `COc1cc2c(Nc3cccc(Br)c3)ncnc2cc1OCCCOc1ccc(-c2cssc2=S)cc1`, for which the GI50 in [1] was 0.12 µM; in assay [2] it was more than 10 µM; in assay [3] it was 3.06 µM; in assay [4] it was 2.4 µM; in assay [5], 9.23 µM; in assay [6] it was more than 10 µM.

For the compound `C=CCSSCCC(=O)OCCCOc1cc2ncnc(Nc3ccc(Br)cc3)c2cc1OC`, the concentration for 50% growth inhibition (GI50) was 0.058 µM in [1]; more than 10 µM in assay [2]; 2.34 µM in assay [3]; 1.35 µM in assay [4]; 3.91 µM in assay [5]; more than 10 µM in [6].

Regarding `O=C(COc1ccc(-c2cssc2=O)cc1)Nc1ccc2ncnc(Nc3ccc(F)c(Cl)c3)c2c1`, the GI50 in [1] is 0.29 µM; in [2], 3.16 µM; in assay [3], 2.49 µM; in assay [4] it was 4.36 µM; in assay [5], 4.27 µM; in assay [6], more than 10 µM. The Drug metabolism result in assay [8] and in assay [9] was “Metabolite detected” throughout.

As for `C=CCSSCCC(=O)OCCCOc1cc2ncnc(Nc3cccc(Br)c3)c2cc1OC`, the concentration for 50% growth inhibition (GI50) in assay [10] is 0.303 µM; in [1], 0.008 µM; in assay [2] it was 6.03 µM; in [3], more than 10 µM; in assay [4], 0.787 µM; in [5], more than 10 µM. The figures for the GI50 in [6] and in assay [22] were more than 10 µM and 0.0069 µM, respectively. Further, the Activity in the assay on NCI-H3255 [11] is listed as 88.61%; in the assay on NCI-H3255 [12], 8.73%; in the assay on NCI-H3255 [13], 5.19%; in the assay on NCI-H3255 [15], 10.23%; in the assay on NCI-H3255 [16] it was 2.66%; in the assay with NCI-H3255 [17], 84.88%. In addition, the Activity with NCI-H3255 [18] is recorded as 34.49%; with NCI-H3255 [19], 60.32%; in the assay with NCI-H3255 [20], 4.89%. Moreover, the Drug metabolism entry in assay [14] and in assay [9] was “Metabolite detected” each time. Moreover, in the assay on HUVEC, the IC50 is more than 10 µM. Also, in [21], the inhibition result is “Dose-dependent effect”.

`C=CCCSSCC(=O)Nc1ccc2ncnc(Nc3cccc(C(F)(F)F)c3)c2c1`: in [6], the GI50 was more than 10 µM.

Consider `COc1cc2c(Nc3ccc(Br)cc3)ncnc2cc1OCCCOc1ccc(-c2cssc2=S)cc1`, for which the GI50 in assay [1] is 0.25 µM; in [2], more than 10 µM; in [3], 9.56 µM; in [4], 1.41 µM; in assay [5], 9.23 µM; in assay [6] it was more than 10 µM.

With `C=CCCSSCC(=O)Nc1ccc2ncnc(Nc3ccc(F)c(Cl)c3)c2c1`, the GI50 in [1] was 0.012 µM; in [2], more than 10 µM; in assay [3] it was more than 10 µM; in assay [4] it was 0.349 µM; in assay [5], more than 10 µM; in assay [6], more than 10 µM.

Turning to `O=C(COc1ccc(-c2cssc2=O)cc1)Nc1ccc2ncnc(Nc3cccc(Br)c3)c2c1`, in assay [6], the GI50 is more than 10 µM.

For the compound `O=C(COc1ccc(-c2cssc2=O)cc1)Nc1ccc2ncnc(Nc3cccc(C(F)(F)F)c3)c2c1`, the GI50 in [6] is more than 10 µM.

The record behind these values is ChEMBL document CHEMBL4765363, “Design, synthesis and biological evaluation of 4-aniline quinazoline derivatives conjugated with hydrogen sulfide (HS) donors as potent EGFR inhibitors against L858R resistance mutation” (Eur J Med Chem, 2020).
